Source: ChEMBL document CHEMBL1275591, “Cellular pharmacodynamics of the novel biaryloxazolidinone radezolid: studies with infected phagocytic and nonphagocytic cells, using Staphylococcus aureus, Staphylococcus epidermidis, Listeria monocytogenes, and Legionella pneumophila” (Antimicrob Agents Chemother, 2010)
Values after ≈ are worked out from the molar mass of the structure shown.

Key:
Staphylococcus aureus [1] = assay: Antimicrobial activity against linezolid-susceptible Staphylococcus aureus SA040 infected in THP1 cells after 24 hrs; format: functional, organism-based; conditions: SA040, THP-1, 24 h
Outline: (§1)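 Bacteria were phagocytosed by human THP-1 macrophage-like cells, then exposed to a range of drug concentrations for a fixed time: 24 h for S. aureus, S. epidermidis and L. monocytogenes, 48 h for L. pneumophila. Change in CFU versus the initial inoculum was fitted with a sigmoidal curve to give Emin, Emax (relative maximal efficacy), EC50 and static concentration (Cs).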

Staphylococcus aureus [2] = assay: Antimicrobial activity against linezolid-resistant Staphylococcus aureus SA238L infected in rat fibroblast cells assessed as log reduction in bacterial count after 24 hrs; format: functional
Outline: (§2)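 S. aureus was internalized by adherent nonphagocytic cells: Calu-3, HUVEC, keratinocytes on collagen-coated wells, osteoblasts, or rat embryo fibroblasts. Inoculum was 5 × 10^7 to 1 × 10^8 bacteria/ml with 2 h phagocytosis (HUVEC: 2 × 10^6/ml, 1 h). Cells were then exposed to graded drug concentrations for 24 h. CFU change versus the original inoculum was fitted sigmoidally for Emax and Cs.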

Staphylococcus aureus [3] = assay: Antimicrobial activity against linezolid-susceptible Staphylococcus aureus SA238 infected in Calu-3 cells assessed as log reduction in bacterial count after 24 hrs; format: functional; outline: as §2
[4] = Ratio of drug level for cellular to extracellular region of Staphylococcus aureus infected human keratinocyte at 4 mg/liter after 2 hrs; format: ADME, cell-based
Outline: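 Cells were exposed to [14C]radezolid for 2 or 24 h. Cell-associated drug in lysates was measured by liquid scintillation counting (detection limit 0.003 mg/liter; linear 0.01–0.78 mg/liter). Content was normalised to cell protein (Lowry). It was converted to apparent cellular concentration at 5 μl per mg protein and expressed relative to the extracellular concentration.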

Staphylococcus aureus [5] = assay: Antimicrobial activity against hospital acquired methicillin-resistant, vancomycin resistant Staphylococcus aureus VRS2 after 24 hrs; format: functional; conditions: VRS2, 24 h
Staphylococcus aureus [6] = assay: Antimicrobial activity against linezolid-resistant Staphylococcus aureus SA238L infected in human osteoblasts cells assessed as log reduction in bacterial count after 24 hrs; format: functional; outline: as §2
Staphylococcus aureus [7] = assay: Bacteriostatic activity against linezolid-susceptible Staphylococcus aureus ATCC 33591 infected in THP1 cells after 24 hrs; format: functional, THP-1
Outline: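 Human THP-1 myelomonocytic (macrophage-like) cells infected with S. aureus, then exposed 24 h to a range of antibiotic concentrations. CFU change was measured against the initial inoculum. A sigmoidal dose-response curve was fitted to give Emin, Emax and EC50, and the apparent static concentration (Cs) was taken from the fit.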

Staphylococcus aureus [8] = assay: Antimicrobial activity against Staphylococcus aureus ATCC 25923 infected in THP-1 cells assessed as log reduction in bacterial count at 1 mg/L after 5 hrs; format: functional
Outline: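 Time-course test with S. aureus ATCC 25923, either in Mueller-Hinton broth or after phagocytosis by THP-1 cells. Samples were taken over a 5 h incubation with drug at 1 mg/liter. Read-out was the change in CFU relative to the initial inoculum, reported as means.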

Staphylococcus aureus [9] = assay: Bacteriostatic activity against linezolid-susceptible Staphylococcus aureus SA238 infected in rat fibroblast cells after 24 hrs; format: functional
Outline: (§3)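 Adherent nonphagocytic cells were infected at 5 × 10^7 to 1 × 10^8 bacteria/ml with 2 h phagocytosis. Cells used: Calu-3 bronchial epithelium grown in uncoated flasks, neonatal foreskin keratinocytes on collagen-coated wells, primary human osteoblasts, and primary rat embryo fibroblasts. Antibiotic was then given over a concentration range for 24 h. Cs came from a sigmoidal fit of CFU change.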

Staphylococcus aureus [10] = assay: Antimicrobial activity against linezolid-resistant Staphylococcus aureus SA040L infected in THP1 cells after 24 hrs; format: functional, organism-based; conditions: THP-1, 24 h; outline: as §1
Staphylococcus aureus [11] = assay: Antimicrobial activity against methicillin-susceptible Staphylococcus aureus SA040 after 24 hrs; format: functional; conditions: SA040, 24 h
Legionella pneumophila = assay: Bacteriostatic activity against Legionella pneumophila ATCC 33153 infected in THP1 cells after 48hrs; format: functional, THP-1; outline: as §1
Staphylococcus aureus [12] = assay: Bacteriostatic activity against linezolid-susceptible Staphylococcus aureus SA238 infected in HUVEC cells after 24 hrs; format: functional
Outline: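 HUVEC were grown in endothelial growth medium on gelatin-treated flasks. They were infected with 2 × 10^6 bacteria/ml for 1 h phagocytosis, then exposed 24 h to graded antibiotic concentrations. CFU change from the initial inoculum was fitted to a sigmoidal curve to obtain the static concentration (Cs).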

Staphylococcus aureus [13] = assay: Antimicrobial activity against linezolid-resistant Staphylococcus aureus SA238L infected in HUVEC cells assessed as log reduction in bacterial count after 24 hrs; format: functional; outline: as §2
Staphylococcus aureus [14] = assay: Bacteriostatic activity against linezolid-susceptible Staphylococcus aureus SA238 infected in human osteoblasts cells after 24 hrs; format: functional; outline: as §3
Staphylococcus aureus [15] = assay: Bacteriostatic activity against linezolid-resistant Staphylococcus aureus SA238L infected in Calu-3 cells after 24 hrs; format: functional; outline: as §3

Which EC50 (Staphylococcus aureus [1]) does the source give for CC(=O)NC[C@H]1CN(c2ccc(-c3ccc(CNCc4cnn[nH]4)cc3)c(F)c2)C(=O)O1 [RADEZOLID] here?
Its EC50 is 0.09 µg/mL (≈ 0.205 µM).

And the log10cfu (Staphylococcus aureus [2])?
The log10cfu was 0.6.

And the log10cfu (Staphylococcus aureus [3])?
Its log10cfu is 0.6.

And the Ratio [4]?
The Ratio was 12.6.

And the MIC (Staphylococcus aureus [5])?
Its MIC is 2 µg/mL (≈ 4.56 µM).

What about the log10cfu (Staphylococcus aureus [6]) of the same compound?
The log10cfu was 0.6.

And the Activity (Staphylococcus aureus [7])?
The Activity was 0.56 mg/L.

And the log10cfu (Staphylococcus aureus [8])?
Its log10cfu is 0.5.

And the Activity (Staphylococcus aureus [9])?
The Activity was 0.6 mg/L.

And the EC50 (Staphylococcus aureus [10])?
Its EC50 is 0.14 µg/mL (≈ 0.319 µM).

And the MIC (Staphylococcus aureus [11])?
The MIC was 1 µg/mL (≈ 2.28 µM).

What about the Activity (Legionella pneumophila) of the same compound?
Its Activity is 0.36 mg/L.

And the Activity (Staphylococcus aureus [12])?
The Activity was 0.6 mg/L.

And the log10cfu (Staphylococcus aureus [13])?
The log10cfu was 0.6.

What about the Activity (Staphylococcus aureus [14]) of the same compound?
Its Activity is 0.6 mg/L.

What about the Activity (Staphylococcus aureus [15]) of the same compound?
Its Activity is 0.6 mg/L.
